Measured values from ChEMBL document CHEMBL2375253, “Discovery of novel 2,6-disubstituted pyridazinone derivatives as acetylcholinesterase inhibitors” (Eur J Med Chem, 2013).

How the values were obtained:
Acetylcholinesterase = molecular target: T1, Acetylcholinesterase (Rattus norvegicus, UniProt P37136); assay: Inhibition of AChE in rat cerebral cortex homogenates using acetylthiocholine iodide as substrate after 8 mins by Ellman's spectrophotometric method; type: tissue-based
T1 sequence (P37136 whole entry): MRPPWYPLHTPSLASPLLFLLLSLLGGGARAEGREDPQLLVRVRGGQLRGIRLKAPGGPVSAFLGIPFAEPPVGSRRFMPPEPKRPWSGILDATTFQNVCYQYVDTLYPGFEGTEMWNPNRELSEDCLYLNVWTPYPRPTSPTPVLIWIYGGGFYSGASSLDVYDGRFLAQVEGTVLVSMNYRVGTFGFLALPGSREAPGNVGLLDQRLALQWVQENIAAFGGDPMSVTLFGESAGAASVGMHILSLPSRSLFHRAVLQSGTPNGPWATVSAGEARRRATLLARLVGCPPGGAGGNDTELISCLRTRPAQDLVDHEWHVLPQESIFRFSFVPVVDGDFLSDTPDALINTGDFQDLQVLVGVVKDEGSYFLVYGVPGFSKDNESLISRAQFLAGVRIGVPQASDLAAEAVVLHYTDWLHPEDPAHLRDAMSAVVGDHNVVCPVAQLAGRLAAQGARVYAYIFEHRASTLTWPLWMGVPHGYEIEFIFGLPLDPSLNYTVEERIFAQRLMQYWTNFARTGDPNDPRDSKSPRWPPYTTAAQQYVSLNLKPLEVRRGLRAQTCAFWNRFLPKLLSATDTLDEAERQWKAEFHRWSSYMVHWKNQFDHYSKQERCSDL
Method in brief: (§1)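 Ellman colorimetric assay. Compounds were dissolved in DMSO to 10 mM and diluted in double-distilled water. Each mixture held compound, phosphate buffer ([…]) and enzyme with substrate. For AChE, rat cerebral cortex homogenate was used with acetylthiocholine iodide (2 mM solution). For BuChE, rat serum was used with S-butyrylthiocholine iodide (2 mM solution). Incubated 8 min, stopped with 3% SDS, then 0.2% DTNB added. Absorbance read at 440 nm, duplicates.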

Rattus norvegicus = species on record: Rattus norvegicus; assay: Selectivity ratio of IC50 for rat serum BuChE to IC50 for AChE in rat cerebral cortex homogenates; type: tissue-based
Butyrylcholinesterase = Butyrylcholinesterase (Rattus norvegicus, UniProt Q9JKC1); assay: Inhibition of rat serum BuChE using S-butyrylthiocholine iodide as substrate after 8 mins by Ellman's spectrophotometric method; method in brief: as §1
Chain of Butyrylcholinesterase (Q9JKC1 whole entry): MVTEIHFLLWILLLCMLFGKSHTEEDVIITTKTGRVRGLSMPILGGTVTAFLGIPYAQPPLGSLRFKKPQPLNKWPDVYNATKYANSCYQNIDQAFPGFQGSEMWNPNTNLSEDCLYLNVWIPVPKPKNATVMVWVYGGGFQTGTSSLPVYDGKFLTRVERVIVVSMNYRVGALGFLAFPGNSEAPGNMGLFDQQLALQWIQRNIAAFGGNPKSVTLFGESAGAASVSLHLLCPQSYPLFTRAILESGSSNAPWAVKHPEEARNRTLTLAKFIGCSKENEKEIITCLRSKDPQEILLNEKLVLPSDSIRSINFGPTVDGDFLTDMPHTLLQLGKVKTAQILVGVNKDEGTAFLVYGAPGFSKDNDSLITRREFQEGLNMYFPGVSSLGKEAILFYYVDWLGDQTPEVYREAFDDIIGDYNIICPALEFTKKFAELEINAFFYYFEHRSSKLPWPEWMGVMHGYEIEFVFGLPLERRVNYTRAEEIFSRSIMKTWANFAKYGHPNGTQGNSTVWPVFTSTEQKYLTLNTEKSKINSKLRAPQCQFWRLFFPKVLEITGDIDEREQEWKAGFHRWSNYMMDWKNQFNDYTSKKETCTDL

Row | Structure (SMILES) | IC50 (Acetylcholinesterase; read-out: IC50) [nM] | Ratio IC50 (Rattus norvegicus) | IC50 (Butyrylcholinesterase) [nM] | IC50 (Acetylcholinesterase)
1 | CCN(CC)C(=O)C1CCN(C(=O)Nc2cccc(Cn3ncccc3=O)c2)CC1 | 4900 | – | – | –
2 | CCc1ccccc1Nc1ccc(=O)n(Cc2cccc(NC(=O)N3CCC(C(=O)N(CC)CC)CC3)c2)n1 | 188 | – | – | –
3 | CCN(CC)C(=O)C1CCN(C(=O)Nc2cccc(Cn3nc(-c4ccccc4C)ccc3=O)c2)CC1 | 2610 | – | – | –
4 | CCN(CC)C(=O)C1CCN(C(=O)Nc2cccc(Cn3nc(Nc4ccc(C)cc4)ccc3=O)c2)CC1 | 19800 | – | – | –
5 | CCN(C)C(=O)C1CCN(C(=O)Nc2cccc(Cn3nc(Nc4ccccc4C)ccc3=O)c2)CC1 | 473 | > 84 | > 40000 | –
6 | Cc1ccccc1Nc1ccc(=O)n(Cc2cccc(NC(=O)N3CCC(C(=O)N(C)C)CC3)c2)n1 | 7600 | – | – | –
7 | CCN(CC)C(=O)C1CCN(C(=O)Nc2cccc(Cn3nc(-c4cccc(C#N)c4)ccc3=O)c2)CC1 | 220 | – | – | –
8 | CCN(CC)C(=O)C1CCN(C(=O)Nc2cccc(Cn3nc(Nc4ccc(C(F)(F)F)cc4)ccc3=O)c2)CC1 | 4840 | – | – | –
9 | CCN(CC)C(=O)C1CCN(C(=O)Nc2cccc(Cn3nc(Nc4ccccc4C(C)C)ccc3=O)c2)CC1 | 1500 | – | – | –
10 | CCN(CC)C(=O)C1CCN(C(=O)Nc2cccc(Cn3nc(-c4ccc5ccccc5c4)ccc3=O)c2)CC1 | 462 | – | – | –
11 | CCN(CC)C(=O)C1CCN(C(=O)Nc2cccc(Cn3nc(-c4cccc(Cl)c4)ccc3=O)c2)CC1 | 648 | – | – | –
12 | CCN(CC)C(=O)C1CCN(C(=O)Nc2cccc(Cn3nc(Nc4ccccc4)ccc3=O)c2)CC1 | 3280 | > 12 | > 40000 | –
13 | CCN(CC)C(=O)C1CCN(C(=O)Nc2cccc(Cn3nc(-c4cccc(Br)c4)ccc3=O)c2)CC1 | 623 | – | – | –
14 | Cc1ccccc1Nc1ccc(=O)n(Cc2cccc(NC(=O)N3CCC(C(=O)N(C)C(C)C)CC3)c2)n1 | 46 | 217 | 10000 | –
15 | Cc1ccccc1Nc1ccc(=O)n(Cc2cccc(NC(=O)N3CCC(C(=O)N4CCOCC4)CC3)c2)n1 | – | – | – | Not Active
16 | CCN(CC)C(=O)C1CCN(C(=O)Nc2cccc(Cn3nc(Nc4cccc(C(F)(F)F)c4)ccc3=O)c2)CC1 | 135 | – | – | –
17 | CCN(C(=O)C1CCN(C(=O)Nc2cccc(Cn3nc(Nc4ccccc4C)ccc3=O)c2)CC1)C(C)C | 28 | 196 | 5500 | –
18 | CCN(CC)C(=O)C1CCN(C(=O)Nc2cccc(Cn3nc(-c4ccc(C)cc4)ccc3=O)c2)CC1 | 2010 | – | – | –
19 | CCN(CC)C(=O)C1CCN(C(=O)Nc2cccc(Cn3nc(Nc4ccccc4C(F)(F)F)ccc3=O)c2)CC1 | 119 | – | – | –
20 | CCN(CC)C(=O)C1CCN(C(=O)Nc2cccc(Cn3nc(Nc4cccc5ccccc45)ccc3=O)c2)CC1 | 126 | – | – | –
21 | c1ccc(CN2CCC(CCNc3cc4c(nn3)-c3ccccc3CC4)CC2)cc1 | 39 | – | – | –
22 | CCN(CC)C(=O)C1CCN(C(=O)Nc2cccc(Cn3nc(-c4cccc5ccccc45)ccc3=O)c2)CC1 | 188 | > 212 | > 40000 | –
23 | c1ccc(CN2CCC(CCN=c3cc4c(n[nH]3)-c3ccccc3C4)CC2)cc1 | 10 | – | – | –
24 | CCN(CC)C(=O)C1CCN(C(=O)Nc2cccc(Cn3nc(-c4ccccc4)ccc3=O)c2)CC1 | 1660 | > 24 | > 40000 | –
25 | CCN(CC)C(=O)C1CCN(C(=O)Nc2cccc(Cn3nc(Nc4ccccc4C)ccc3=O)c2)CC1 | 49 | > 816 | > 40000 | –
26 | CCN(CC)C(=O)C1CCN(C(=O)Nc2cccc(Cn3nc(-c4cccc(C)c4)ccc3=O)c2)CC1 | 746 | – | – | –
27 | Cc1ccccc1Nc1ccc(=O)n(Cc2cccc(NC(=O)N3CCC(C(=O)N(C(C)C)C(C)C)CC3)c2)n1 | 116 | – | – | –
28 | CCN(CC)C(=O)C1CCN(C(=O)Nc2cccc(Cn3nc(Nc4c(C)cccc4C)ccc3=O)c2)CC1 | 607 | – | – | –
29 | CCN(CC)C(=O)C1CCN(C(=O)Nc2cccc(Cn3nc(Nc4cccc(C)c4)ccc3=O)c2)CC1 | 1420 | – | – | –
